Results as given in ChEMBL document CHEMBL2390884, “Design, synthesis and antiproliferative activity studies of novel 1,2,3-triazole-dithiocarbamate-urea hybrids” (Eur J Med Chem, 2013).
Calls of active or inactive are those of the source. No cut-off for these calls is given here.

Key:
[1] = test system: MGC-803; test: Cell cycle arrest in human MGC803 cells assessed as accumulation at S phase at 0.25 uM after 24 hrs by propidium iodide staining-based flow cytometry; type: functional
Method in brief: (§1)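 Exponentially growing MGC-803 cells (5×10^5) treated at 0, 0.25, 0.5 or 1.0 µmol/L for 12 or 24 h; cells collected, fixed in ice-cold 70% ethanol, treated with buffer containing RNAse A and 0.1% Triton X-100, stained with PI; DNA content analysed by flow cytometry to give percentages of cells in G1, S and G2/M phases.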

[2] = test system: MGC-803; test: Cell cycle arrest in human MGC803 cells assessed as accumulation at G2/M phase at 0.25 uM after 24 hrs by propidium iodide staining-based flow cytometry; type: functional; method in brief: as §1
[3] = test system: MGC-803; test: Cell cycle arrest in human MGC803 cells assessed as reduction in G1 phase accumulation at 0.25 to 1 uM by propidium iodide staining-based flow cytometry; type: functional; settings: TDE = time-dependent effect; method in brief: as §1
[4] = test system: MGC-803; test: Cell cycle arrest in human MGC803 cells assessed as reduction in S phase accumulation after 12 to 24 hrs by propidium iodide staining-based flow cytometry; type: functional; method in brief: as §1
[5] = test system: MGC-803; test: Cell cycle arrest in human MGC803 cells assessed as accumulation at G2/M phase at 0.5 uM after 12 hrs by propidium iodide staining-based flow cytometry; type: functional; method in brief: as §1
[6] = test system: MGC-803; test: Cell cycle arrest in human MGC803 cells assessed as accumulation at S phase at 1 uM after 12 hrs by propidium iodide staining-based flow cytometry; type: functional; method in brief: as §1
[7] = test system: MGC-803; test: Cell cycle arrest in human MGC803 cells assessed as accumulation at G2/M phase at 0.5 uM after 24 hrs by propidium iodide staining-based flow cytometry; type: functional; method in brief: as §1
[8] = test system: MGC-803; test: Cell cycle arrest in human MGC803 cells assessed as accumulation at G0/G1 phase at 0.25 uM after 12 hrs by propidium iodide staining-based flow cytometry; type: functional; method in brief: as §1
[9] = test system: SMMC-7721; test: Cytotoxicity against human SMMC7721 cells after 72 hrs by MTT assay; type: functional, cell-based; settings: SMMC-7721, 72 h
[10] = test system: MGC-803; test: Induction of apoptosis in human MGC803 cells assessed as chromatin condensation at 0.25 to 1 uM after 12 hrs by Hoechst 33258 staining-based fluorescence microscopy; type: functional, cell-based
Method in brief: (§2)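 MGC-803 cells seeded at 8×10^3 cells/well, treated 12 h at 0, 0.25, 0.5 or 1.0 µmol/L; cells collected, fixed, stained 20 min with Hoechst 33258, washed with PBS; nuclear shrinkage, chromatin condensation, intense fluorescence and fragmentation scored by fluorescence microscopy.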

[11] = test system: MGC-803; test: Cell cycle arrest in human MGC803 cells assessed as accumulation at G0/G1 phase at 0.5 uM after 24 hrs by propidium iodide staining-based flow cytometry; type: functional; method in brief: as §1
[12] = test system: MGC-803; test: Induction of apoptosis in human MGC803 cells assessed as nuclear fragmentation at 0.25 to 1 uM after 12 hrs by Hoechst 33258 staining-based fluorescence microscopy; type: functional, cell-based; method in brief: as §2
[13] = test system: MGC-803; test: Cell cycle arrest in human MGC803 cells assessed as accumulation at S phase at 1 uM after 24 hrs by propidium iodide staining-based flow cytometry; type: functional; method in brief: as §1
[14] = test system: MGC-803; test: Cell cycle arrest in human MGC803 cells assessed as accumulation at G2/M phase at 0.25 uM after 12 hrs by propidium iodide staining-based flow cytometry; type: functional; method in brief: as §1
[15] = test system: MGC-803; test: Cell cycle arrest in human MGC803 cells assessed as accumulation at S phase at 0.5 uM after 24 hrs by propidium iodide staining-based flow cytometry; type: functional; method in brief: as §1
[16] = test system: MGC-803; test: Cell cycle arrest in human MGC803 cells assessed as reduction in G1 phase accumulation after 12 to 24 hrs by propidium iodide staining-based flow cytometry; type: functional; method in brief: as §1
[17] = test system: MGC-803; test: Cell cycle arrest in human MGC803 cells assessed as accumulation at G2/M phase after 12 to 24 hrs by propidium iodide staining-based flow cytometry; type: functional; method in brief: as §1
[18] = test system: MGC-803; test: Cell cycle arrest in human MGC803 cells assessed as accumulation at G2/M phase at 0.25 to 1 uM by propidium iodide staining-based flow cytometry; type: functional; settings: TDE = time-dependent effect; method in brief: as §1
[19] = test system: MGC-803; test: Cell cycle arrest in human MGC803 cells assessed as accumulation at S phase at 0.25 uM after 12 hrs by propidium iodide staining-based flow cytometry; type: functional; method in brief: as §1
[20] = test system: MCF7; test: Cytotoxicity against human MCF7 cells after 72 hrs by MTT assay; type: functional, cell-based; settings: MCF7, 72 h
[21] = test system: MGC-803; test: Cell cycle arrest in human MGC803 cells assessed as accumulation at G2/M phase at 1 uM after 12 hrs by propidium iodide staining-based flow cytometry; type: functional; method in brief: as §1
[22] = test system: MGC-803; test: Cell cycle arrest in human MGC803 cells assessed as accumulation at G0/G1 phase at 1 uM after 12 hrs by propidium iodide staining-based flow cytometry; type: functional; method in brief: as §1
[23] = test system: MGC-803; test: Cytotoxicity against human MGC803 cells after 72 hrs by MTT assay; type: functional, cell-based; settings: MGC-803, 72 h
[24] = test system: MGC-803; test: Cell cycle arrest in human MGC803 cells assessed as accumulation at G2/M phase at 1 uM after 24 hrs by propidium iodide staining-based flow cytometry; type: functional; method in brief: as §1
[25] = test system: MGC-803; test: Cell cycle arrest in human MGC803 cells assessed as accumulation at G0/G1 phase at 0.25 uM after 24 hrs by propidium iodide staining-based flow cytometry; type: functional; method in brief: as §1
[26] = test system: MGC-803; test: Cell cycle arrest in human MGC803 cells assessed as accumulation at S phase at 0.5 uM after 12 hrs by propidium iodide staining-based flow cytometry; type: functional; method in brief: as §1
[27] = test system: MGC-803; test: Cell cycle arrest in human MGC803 cells assessed as accumulation at G0/G1 phase at 1 uM after 24 hrs by propidium iodide staining-based flow cytometry; type: functional; method in brief: as §1
[28] = test system: HEK293; test: Cytotoxicity against human HEK293 cells up to 55 uM after 72 hrs by MTT assay; type: cell-based; settings: hek293, 72 h
Method in brief: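 HEK293 cells seeded at 5×10^3 per well, grown 24 h at 37°C, then medium replaced with compound-containing medium over a concentration range; 72 h exposure; MTT (5 mg/mL stock) added for 4 h at 37°C, formazan dissolved in DMSO, absorbance read at 570 nm. Triplicate per concentration, experiment repeated three times.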

[29] = test system: MGC-803; test: Induction of apoptosis in human MGC803 cells assessed as nuclear shrinkage at 0.25 to 1 uM after 12 hrs by Hoechst 33258 staining-based fluorescence microscopy; type: functional, cell-based; method in brief: as §2
[30] = test system: MGC-803; test: Cell cycle arrest in human MGC803 cells assessed as accumulation at G0/G1 phase at 0.5 uM after 12 hrs by propidium iodide staining-based flow cytometry; type: functional; method in brief: as §1
[31] = test system: MGC-803; test: Cell cycle arrest in human MGC803 cells assessed as reduction in S phase accumulation at 0.25 to 1 uM by propidium iodide staining-based flow cytometry; type: functional; settings: TDE = time-dependent effect; method in brief: as §1
[32] = Cytotoxicity against human EC9706 cells after 72 hrs by MTT assay; type: functional, cell-based; settings: EC9706, 72 h

CC(C)NC(=O)N1CCN(C(=S)SCc2cn(Cc3ccccc3F)nn2)CC1
Activity [1]: 35.96%
Activity [2]: 32.93%
Activity [3]: tde
Activity [4]: Dose-dependent effect
Activity [5]: 50.35%
Activity [6]: 39.11%
Activity [7]: 68.71%
Activity [8]: 38.7%
IC50 [9]: 7.13 µM
Activity [10]: Active
Activity [11]: 10.9%
Activity [12]: Active
Activity [13]: 15.66%
Activity [14]: 21.86%
Activity [15]: 17.4%
Activity [16]: Dose-dependent effect
Activity [17]: Dose-dependent effect
Activity [18]: tde
Activity [19]: 39.06%
IC50 [20]: 1.86 µM
Activity [21]: 59.86%
Activity [22]: 6.02%
IC50 [23]: 1.62 µM
Activity [24]: 74.95%
Activity [25]: 31.47%
Activity [26]: 26.26%
Activity [27]: 2.99%
Activity [28]: Non-toxic
Activity [29]: Active
Activity [30]: 19.1%
Activity [31]: tde
IC50 [32]: 20.8 µM
